XBP1 UPR activ = activators of adaptive XBP1 UPR arm, primary screen, cell-based, CHO-XBP1 luciferase reporter, luminescence, uHTS. IRE1-XBP1 UPR activation; percent of tunicamycin response, DMSO as zero. activation, % at 20 µM. hit rate 0.33% among 330,000. AID 463104, 2010;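 active means versus positive control, 20 µM dose yields 30% or more activation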;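 further: 100% = tunicamycin at 10 µg/mL and 0% = DMSO only wells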
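Signal: luciferase luminescence; Assay system: CHO-XBP1 luciferase reporter cells; Amount: one thousand reporter cells per well; Dosing: 20 µM single concentration, DMSO 1%; Benchmarks: high control tunicamycin 10 µg/mL final, low control DMSO vehicle only; Schedule: 6 h compound exposure at 37 °C, 5% CO2; Evaluation: percent activation relative to tunicamycin reference.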
697 NFkB inh = inhibitors of PMA/ionomycin-induced NF-kB reporter, 697 cells, primary screen, B-cell NF-kB inhibitor project, cell-based, luminescence, uHTS | 697 B-cell NF-kB luciferase reporter, 16 h | inhibition, % at 4 µM | hit rate 0.33% among 330,000; in the data active means inhibition above about 35%
CHOP UPR activ = activators of apoptotic CHOP UPR arm, primary screen, cell-based, CHO-CHOP luciferase reporter, luminescence, uHTS; activation, % at 10 µM; hit rate 0.34% among 330,000; AID 449763, 2010; UPR activation; percent of tunicamycin response over DMSO baseline;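 active means at 10 µM dose, activation of 40% or more, normalized to positive control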;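 further: 100% = tunicamycin at 10 µg/mL and 0% = DMSO alone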
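Material: CHO-CHOP cells, stable luciferase reporter of PERK-eIF2a-CHOP signalling; quantity: 500 reporter cells seeded per well; buffer or medium: F12 medium containing 10% fetal bovine serum; compound: one dose, 10 µM in 0.5% DMSO; incubation: 6 h compound treatment, 37 °C; measured by: Steady-Glo luciferase luminescence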
Jurkat NFkB inh = inhibitors of induced NF-kB luciferase reporter, primary screen, TCR NF-kB activation inhibitor project, cell-based, luminescence, uHTS | inhibition, % at 4 µM | Jurkat, PMA/ionomycin-induced NF-kB luciferase reporter | hit rate 0.53% among 330,000 | AID 435003, 2010; in the data active means inhibition above about 50%
CHOP inh = inhibitors of CHOP promoter induction, primary screen, cell-based, unfolded protein response, luciferase reporter | CHO-K1 CHOP-promoter luciferase, tunicamycin-induced, 15-18 h | inhibition, % at 10 µM | hit rate 3.8% among 220,000 | AID 2732, 2010;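 active means compounds that reduced the stress-induced luciferase reporter signal by more than about 70% of percent inhibition, limit read from the data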;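 further: 0% = tunicamycin plus vehicle and 100% = wells without tunicamycin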
Jurkat NFkB conf = PMA/ionomycin-induced NF-kB reporter inhibitors, Jurkat retest, confirmation, T-cell NF-kB inhibitor project, cell-based, luminescence, single concentration; shares compounds with Jurkat NFkB inh; Jurkat NF-kB luciferase, 16 h; inhibition, % at 4 µM; hit rate 27% among 2,700;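 active means inhibition reaching about 45% at 4 µM in either replicate, limit read from the data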;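 further: plate controls were PMA/ionomycin stimulated DMSO wells for no effect and unstimulated DMSO wells for full effect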
697 NFkB conf = PMA/ionomycin-induced NF-kB reporter inhibitors, 697 retest, confirmation, B-cell NF-kB inhibitor project, cell-based, luminescence, single concentration; AID 449746, 2010; inhibition, % at 4 µM; hit rate 35% among 2,000; 697 B-cell NF-kB luciferase, 16 h; shares compounds with 697 NFkB inh; in the data active means inhibition mostly above about 28%, no sharp cut-off; inactive means mostly below about 22%
CHOP UPR conf = activators of apoptotic CHOP UPR arm, confirmation, cell-based, CHO-CHOP luciferase reporter, single concentration; shares compounds with CHOP UPR activ; hit rate 64% among 1,000; CHO-CHOP cells, CHOP-luciferase reporter luminescence; percent of tunicamycin response, DMSO as zero; AID 463112, 2010; activation, % at 10 µM; in the data active means activation above about 33%;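 further: 0% = DMSO wells and 100% = tunicamycin 10 µg/mL wells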
* marks the source's active call; other numbers are inactive results; i = inactive; . = no result shown. The entries come from a sample that favours hits as a whole.

SMILES | XBP1 UPR activ | 697 NFkB inh | CHOP UPR activ | Jurkat NFkB inh | CHOP inh | Jurkat NFkB conf | 697 NFkB conf | CHOP UPR conf
C=C(C(=O)c1ccccc1)C(C(=C)C(=O)c1ccccc1)c1ccc(OC)cc1 | -0.3 | i | 61.7* | 55.6* | 55.7 | -3.4 | -164.4 | 64.9*
O=C(O)COc1cccc(NC(=O)c2ccccc2)c1 | -0.2 | 6.2 | 0.6 | -28.3 | -8.8 | . | . | .
COc1ccc(-c2nnc(SCc3ccccc3F)o2)cc1 | -0.9 | -203.9 | 3.2 | -161.0 | 21.3 | -87.0 | . | .
O=C(/C=C/c1ccc(O)c(O)c1)OCCc1ccccc1 | 5.7 | -70.9 | 52.4* | 54.8* | -17.5 | 4.2 | . | 145.4*
C=CCSC1=NNC(c2ccc(C(C)(C)C)cc2)=NN1 | -2.0 | -54.1 | 6.2 | -45.3 | -16.8 | . | . | .
COc1ccc(-c2csc(Nc3ccccc3)n2)cc1 | 0.1 | -171.6 | 4.2 | -196.5 | 22.7 | -81.7 | . | .
CCC(C)N(C(=O)CSc1nnc(-c2ccco2)n1C)C1CCS(=O)(=O)C1 (configuration not stated) | -1.2 | 25.2 | 1.0 | 1.1 | . | . | . | .
COc1ccc(N=C2S/C(=C\c3ccc(N4CCOCC4)o3)C(=O)N2CCc2c[nH]c3ccccc23)cc1 | -7.1 | -37.5 | 138.6* | 100.0* | 36.6 | 39.0 | . | 72.5*
O=C(NC(Cc1c[nH]c2ccccc12)C(=O)Nc1ccc(F)c([N+](=O)[O-])c1)c1cccs1 (configuration not stated) | -3.4 | i | 0.7 | -44.2 | 4.5 | . | -265.0 | .
CNc1ncc(C(=O)c2ccc(-c3ccccc3)cc2)s1 | 1.1 | -350.5 | 2.2 | -119.8 | -24.9 | . | -178.0 | .
N#C/C(=N\Nc1ccccc1[N+](=O)[O-])C(=N)N1CCCCC1 | -7.6 | -118.7 | -1.1 | -183.9 | -37.3 | -75.1 | . | .
CNC[C@@H](Cc1ccccc1)NC[C@@H](CC1CCCCC1)NCCCc1ccccc1 | 1.9 | 21.7 | 73.5* | 91.3* | . | 23.5 | . | 34.0*
COc1ccc(NS(=O)(=O)c2cccc(NC(=O)c3ccc(Cl)nc3)c2)cc1 | -0.7 | 64.1* | 2.9 | 72.1* | 46.1 | 66.7* | 54.0* | .
O=c1c2ccccc2c2c(O)nc(-c3ccccc3)n2n1Cc1ccccc1 | -1.6 | -2.3 | 1.4 | -1.1 | 21.6 | . | . | .
CCc1ccc2oc(-c3ccc(NC(C)=O)cc3)nc2c1 | -4.5 | -308.6 | 3.3 | -219.4 | . | -143.4 | -333.9 | .
O=C(Nc1nc2ccc(F)cc2s1)c1ccccn1 | -7.7 | -385.0 | 79.9* | 96.0* | 81.4* | -3.8 | -332.4 | 73.2*
CCOC(=O)c1nnn(-c2nonc2N)c1CN1CCCCCC1 | -1.4 | 17.4 | 0.7 | 12.0 | 28.0 | . | . | .
CCNC(=O)Nc1ccc(OC)cc1OC | -3.6 | 16.1 | -3.1 | 12.3 | 10.2 | . | . | .
Cc1ccc(S(=O)(=O)Nc2cccc3cccnc23)cc1 | -5.2 | -14.4 | 620.5* | 92.3* | -166.8 | 20.1 | . | 326.4*
O=C1CCN(S(=O)(=O)c2ccc(Cl)cc2)CCN1 | 0.1 | 17.6 | 0.7 | -10.2 | 4.5 | . | . | .
Cc1cc(Cl)c(S(=O)(=O)N2CCCCCC2)cc1OCC(=O)NC1CCCCC1 | -0.2 | 75.0* | 1.5 | 65.4* | 91.5* | 71.2* | 69.5* | .
CCCC(=O)Nc1ccc(-c2nc3cc(C)c(C)cc3o2)cc1 | -0.4 | -383.0 | 3.1 | -166.7 | 94.8* | -111.7 | -296.8 | .
COC(=O)c1c(NC(=O)c2ccc([N+](=O)[O-])o2)sc2c1CCN(C(C)C)C2 | -8.8 | -85.6 | 70.7* | 66.5* | . | 43.2 | . | 55.5*
CCOC(CNC(=O)c1ccc2nc(N3CCC(C)CC3)sc2c1)OCC | 0.1 | -282.5 | 1.2 | 6.5 | 32.6 | . | -178.3 | .
